A word on the Ki: it is a dissociation constant, usually derived from enzyme kinetics or from competition with a known ligand. A low value points to a stronger hold on the target. Broadly, the IC50 is the concentration at which inhibition is half-maximal. Lower therefore signals higher potency.

Among the data in ChEMBL document CHEMBL1137390, “Structure-based design of potent small-molecule inhibitors of anti-apoptotic Bcl-2 proteins” (J Med Chem, 2006) are Ki, Activity and IC50 values, retold here.

Test [1] has as its target T1, Apoptosis regulator Bcl-2 (Homo sapiens, UniProt P10415). As to the kind of experiment: Displacement of FAM-Bid from human Bcl2 by FP assay. In a few lines:
(§1)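 Competitive fluorescence-polarization binding assay against the recombinant anti-apoptotic protein. Values are reported as Ki ± SD from three to seven independent experiments per compound.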

Test [2] relates to PC-3. Kind of test: Induction of apoptosis in human PC3 cell at 20 uM by TUNEL assay. Type of test: functional. In a few lines: (§2)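 PC-3 prostate cancer cells were exposed to compound for 4 days, with an untreated control included. Apoptosis was scored by TUNEL using flow cytometry: the BrdU-FITC-positive fraction (M1 marker) is given as the percentage of apoptotic cells.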
The target of test [3] is Induced myeloid leukemia cell differentiation protein Mcl-1 (Homo sapiens, UniProt Q07820). Kind of test: Displacement of FAM-Bid from human Mcl1 by FP assay.
Chain of Induced myeloid leukemia cell differentiation protein Mcl-1 (Q07820 whole entry): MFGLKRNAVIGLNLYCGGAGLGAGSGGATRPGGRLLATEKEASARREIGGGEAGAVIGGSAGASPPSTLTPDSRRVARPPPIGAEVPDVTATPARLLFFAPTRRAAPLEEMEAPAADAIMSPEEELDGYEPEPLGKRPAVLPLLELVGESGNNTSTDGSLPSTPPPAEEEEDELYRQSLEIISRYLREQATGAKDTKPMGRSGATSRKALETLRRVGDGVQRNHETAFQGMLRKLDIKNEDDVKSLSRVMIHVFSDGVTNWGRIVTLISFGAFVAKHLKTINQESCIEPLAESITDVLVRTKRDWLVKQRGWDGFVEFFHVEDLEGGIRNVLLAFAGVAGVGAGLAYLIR
For test [4], the system named is PC-3. Kind of test: Induction of apoptosis in human PC3 cell at 5 uM by TUNEL assay. Type of test: functional. In a few lines:
as §2

The subject of test [5] is PC-3. Kind of test: Induction of apoptosis in human PC3 cell at 1.25 uM by TUNEL assay. Type of test: functional. In a few lines:
as §2

Test [6] concerns the target Bcl-2-like protein 1 (Homo sapiens, UniProt Q07817). Kind of test: Displacement of FAM-Bak from human Bcl-xL by FP assay. In a few lines:
as §1

Test [7] has as its target T1, Apoptosis regulator Bcl-2. As to the kind of experiment: Binding affinity to human Bcl2 by ELISA. (In general: ELISA stands for enzyme-linked immunosorbent assay.)

T1 sequence (P10415 whole entry): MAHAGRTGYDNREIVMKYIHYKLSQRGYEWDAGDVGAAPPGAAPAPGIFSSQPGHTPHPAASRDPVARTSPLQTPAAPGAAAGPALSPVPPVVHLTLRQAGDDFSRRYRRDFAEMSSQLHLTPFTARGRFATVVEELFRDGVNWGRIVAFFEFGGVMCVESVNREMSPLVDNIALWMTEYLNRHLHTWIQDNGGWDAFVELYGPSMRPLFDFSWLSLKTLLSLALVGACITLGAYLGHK
Chain of Bcl-2-like protein 1 (Q07817 whole entry): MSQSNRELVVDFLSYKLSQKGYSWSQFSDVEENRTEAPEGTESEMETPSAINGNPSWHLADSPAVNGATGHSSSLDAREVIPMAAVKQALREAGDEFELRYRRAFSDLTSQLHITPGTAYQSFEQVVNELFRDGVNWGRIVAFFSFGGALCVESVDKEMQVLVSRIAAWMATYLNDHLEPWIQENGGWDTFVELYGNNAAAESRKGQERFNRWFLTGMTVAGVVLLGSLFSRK

As for `COc1c(Cc2ccccc2C(C)C)cc(C(=O)Nc2ccc(S(=O)(=O)c3ccccc3C(C)(C)C)cc2)c(OC)c1OC`, in test [1], affinity was put at a Ki of 25000 nM. The molecule further gave an Activity in test [2] of 1.2%.
For `CC(C)c1ccccc1Cc1cc(C(=O)Nc2ccc(S(=O)(=O)c3ccccc3C(C)(C)C)cc2)c(O)c(O)c1O`, the concentration for half-maximal inhibition (IC50) in test [3] was 1030 nM; in test [6], 6580 nM; in test [7] it was 700 nM. Further, the inhibition constant Ki in test [3] amounted to 260 nM; in test [1], 290 nM; in test [6], 1110 nM. The results for the Activity in test [4] and in test [5] were 89.5% and 11.2%, respectively.
In turn, `CC(C)c1cc(C(=O)Nc2ccccc2)c(O)c(O)c1O` gave a Ki in test [1] of 24100 nM. This molecule displayed a 50% inhibitory concentration (IC50) in test [7] of 53100 nM.
As to `Cc1cc2c(C(C)C)c(O)c(O)c(C=O)c2c(O)c1-c1c(C)cc2c(C(C)C)c(O)c(O)c(C=O)c2c1O` [GOSSYPOL], the Ki in test [3] was found to be 180 nM; in test [6], 480 nM.
In test [3], `CC[C@H](C)[C@H](NC(=O)[C@H](CC(N)=O)NC(=O)[C@H](CCCN=C(N)N)NC(=O)[C@@H](NC(=O)[C@@H](NC(=O)[C@H](CC(=O)O)NC(=O)[C@H](CCC(=O)O)NC(=O)[C@@H](N)CCC(N)=O)[C@@H](C)CC)[C@@H](C)CC)C(=O)N[C@@H](C)C(=O)N[C@@H](CCCN=C(N)N)C(=O)N[C@@H](Cc1c[nH]cn1)C(=O)N[C@@H](CC(C)C)C(=O)N[C@@H](C)C(=O)N[C@@H](CCC(N)=O)C(=O)N[C@H](C(=O)NCC(=O)N[C@@H](CC(=O)O)C(=O)N[C@@H](CO)C(=O)N[C@@H](CCSC)C(=O)N[C@@H](CC(=O)O)C(=O)N[C@@H](CCCN=C(N)N)C(=O)O)C(C)C` yielded a 50% inhibitory concentration (IC50) of 52 nM and a Ki of 12 nM.
For `O=C(Nc1ccc(S(=O)(=O)c2ccccc2)cc1)c1cc(Cc2ccccc2)c(O)c(O)c1O`, the Ki in test [1] came out at 930 nM. For the same molecule, in test [7], the IC50 was 1600 nM.
The like results for `O=C(Nc1ccccc1)c1cc(Cc2ccccc2)c(O)c(O)c1O` were, in that order, 8300 nM and 7200 nM.
